Experimental data published in the EternaBench riboswitch data.

Tested on: MS2 coat protein
Assay: apparent Kd, MS2 coat protein; higher = weaker binding; RNA-MaP array; FMN 200 µM where present
Outline: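 Two titrations, one without ligand and one with constant ligand, were run with SNAP-549-labelled MS2 coat protein from 0.7 or 1.5 nM, doubling to 3 µM. The targets were designs transcribed by stalled E. coli RNA polymerase on Illumina sequencing-chip clusters, in 100 mM Tris-HCl pH 7.5, 80 mM KCl, 4 mM MgCl2, BSA, DTT, yeast tRNA and Tween-20. The apparent Kd is the median of filtered per-cluster binding-curve fits, with green signal normalised to red-channel RNA signal and control-cluster median Fmax.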

[1] = designed as: OFF switch for flavin mononucleotide, no ligand
[2] = ligand present: flavin mononucleotide, designed as: OFF switch for flavin mononucleotide
[3] = designed as: ON switch for flavin mononucleotide, no ligand
[4] = ligand present: flavin mononucleotide, designed as: ON switch for flavin mononucleotide

| Sequence | apparent Kd [1] [µM] | apparent Kd [2] [µM] | apparent Kd [3] [µM] | apparent Kd [4] [µM] |
| --- | --- | --- | --- | --- |
| AUAAUGGUAGGAUAUACAUGGAUAUACAUUCAUGUGGACCUACAUGAGGAUCACCCAUGUAGAAGGACCAUGAA | 0.0339 | 0.0286 | – | – |
| AUAAUGUGAGGAUAUACAUGAGGAUCACCCAUGUAAUUAAAUCGGAGAGCCACAAUUCGUAGAAGGUACAUUUA | 0.022 | 0.0277 | – | – |
| AUAAUUUUAUAUAUCAUAUAAAUCAGAAGGCAUAACAUGAGGAUCACCCAUGUAUAUUAUUGUUAUGAGGAUAUGAUUUAGUUA | 0.0158 | 0.0655 | – | – |
| AUAAUUUUAUAUAUCUAUUUAAUCAGAAGGCAUAACAUGAGGAUCACCCAUGUAAAUUAAUGUUAUGAGGAUAUGAUAUGGUUA | 0.0113 | 0.078 | – | – |
| AUACACUAAGUGAGGAUAUCGAUUUCUUUAAGGAUCGAGAAGGCACAUGAGGAUCACCCAUGUUUGACGUGAAU | 0.0344 | 0.0758 | – | – |
| AUACAUGAGGAUCACCCAUGUUACUGGGUCUAUAUAGAACGUAGAAGGAUGAUAUUAUAAAUAUCAUAGGAUAUACUAUUUUGU | 0.0299 | 0.0353 | – | – |
| AUACGAAAGAUAGGAUAUACUGAGGUUGAAUGGGUAGAAGGAUCGAUAGUGGAGAAGACAUGAGGAUCACCCAUGUUGUGGAUU | – | – | 0.681 | 0.217 |
| AUACUCAUGUAAGGAUAUGCAGCCGAAACGGCUGCAGAAGGUACUAUAAUACAUGAGGAUCACCCAUGUCAAAAUUAAAUAGUU | – | – | 0.185 | 0.0317 |
| AUACUCAUGUAAGGAUAUGCAGCCGUUUCGGCUGCAGAAGGUACUAUAAUACAUGAGGAUCACCCAUGUCUUUUUAAUUUUUAC | – | – | 0.281 | 0.0389 |
| AUACUCUUUGUGAGGAUAUCGUUUUCUUUACGGUUCGAGAAGGCACAUGAGGAUCACCCAUGUUUGACGUGAAU | 0.0244 | 0.0565 | – | – |
| AUACUUAAUGAAGGAUAUCUCAGCAUAAACCUGAGAGAAGGUCAUUAUUACAUGAGGAUCACCCAUGUUGUAGUUAAUGGGUAA | 0.352 | 0.341 | – | – |
| AUAGAAGACUAGAAGGAUUUAGUUGUAUAUUGUCGAGGUAUAUAAUUAGGUAGGAUAUGGGACAUGAGGAUCACCCAUGUUUUG | – | – | 0.0282 | 0.0154 |
| AUAGCAACAUGAGGAUCACCCAUGUAGGAUAUCGCUAUUGUAAUCAUGAAACAUGAUUACAAUAGCGAGAAGGACAUAUGCUAA | 0.00784 | 0.0102 | – | – |
| AUAGCACAUGAGGAUCACCCAUGUGAGGAUAUUAGACCAUGGCUCUCAAAGACCAUGCUGAGAAGGCACUCGGG | 0.0355 | 0.0825 | – | – |
| AUAGCUCUCUAGAAGGUCCAACCAGUAUACCAUCAGGUAUAUACGGUAGGGAGGAUAUGGGACAUGAGGAUCACCCAUGUGUAG | – | – | 0.0578 | 0.0448 |
| AUAUAACAUGAGGAUCACCCAUGUCACUAAAGUCGAGGAUAUGGGCAGGUUAUAUCCGAACCAGAAGGCGAAUUAU | – | – | 0.22 | 0.0292 |
| AUAUAAUAUCAGGAUAUGACUAGCUGCGGCUAGUCAGAAGGGAUGACAUGAGGAUCACCCAUGUGAUCAUAUAU | 0.0333 | 0.151 | – | – |
| AUAUAGAUGGUCAGGAUAUGCUAGUGGUAACAGUAGCAGAAGGGACAUGAGGAUCACCCAUGUGGAUACUGCGC | 0.0254 | 0.0859 | – | – |
| AUAUAGGCCCAGAAGGUGCCAGCGAGAGCUGCACAUGAGGAUCACCCAUGUUGUCGGUGACGACGCAAGGAUAUGGGCCUAUAU | – | – | 0.0248 | 0.00713 |
| AUAUGAGAAGCAGGAUAUGUGAAAAAAAAACAUACAGAAGGGUUUAUGGAAAAACAUGAGGAUCACCCAUGUUCUUUGUGAUGA | – | – | 0.0335 | 0.0324 |
| AUAUGGGCUAACAUGAGGAUCACCCAUGUGUUAUACUUAAUAUAGGAUAUGUUUAUACUUUUUGGGCAGAAGGAUGGCCCAUAU | – | – | 0.0679 | 0.0687 |
| AUAUUACGAGGAUAUCGUCUCUCCCACAUGAGGAUCACCCAUGUUAUCCAUGUUUCGUUUCGAGAAGGCGUAAGUU | 0.0759 | 0.058 | – | – |
| AUAUUACGAGGAUAUCGUUUUUUUCACAUGAGGAUCACCCAUGUUAUUUAUGUUUCGUUUCGAGAAGGCGUAAGUU | 0.025 | 0.0221 | – | – |
| AUAUUGUGAGGAUAUCCAAUAUAUGACAUGAGGAUCACCCAUGUUUCCACUCGUACCUCCGGAGAAGGCACUUAUA | 0.0243 | 0.0228 | – | – |
| AUAUUUUUGUAGAAGGUACGUGAUUAGUCAAAGUAAGGAUAUACUGACAUGAGGAUCACCCAUGUUUUAAUAGUUAACAGUUCU | – | – | 0.0129 | 0.00801 |
| AUCAAUCGUGUAGGAUAUGCGUGGCGAAGCUAUGCAGAAGGACAUGAGGAUCACCCAUGUCUUUCUGUCUGCGUACAGACAGGA | 0.018 | 0.0434 | – | – |
| AUCAGCUCGUCAGGAUAUACGACACUGCGUCAGCAGUGUGGUAAGAUCACAUGAGGAUCACCCAUGUAGAAGGGACGAGCUGAU | 0.00687 | 0.0281 | – | – |
| AUCAGCUCGUCAGGAUAUACGUCACUGCGUCAGCAGUGUCGUAAGAUCACAUGAGGAUCACCCAUGUAGAAGGGACGAGCUGAU | 0.00531 | 0.00549 | – | – |

| Sequence | apparent Kd [1] [µM] | apparent Kd [2] [µM] | apparent Kd [3] [µM] | apparent Kd [4] [µM] |
| --- | --- | --- | --- | --- |
| AUCAGCUCGUCAGGAUAUACGUCACUGCGUCAGCAGUGUGGUAAGAUCACAUGAGGAUCACCCAUGUAGAAGGGACGAGCUGAC | 0.0142 | 0.306 | – | – |
| AUCAGCUCGUCAGGAUAUACGUCACUGCGUCAGCAGUGUGGUAAGAUCACAUGAGGAUCACCCAUGUAGAAGGGACGGGCUGAU | 0.0138 | 0.253 | – | – |
| AUCAGCUCGUCAGGAUAUACGUCACUGCGUCAGCAGUGUGGUAAGAUCACAUGAGGAUCACCCAUGUAGAAGGGACGUGCUGAU | 0.0133 | 0.314 | – | – |
| AUCAGCUCGUCAGGAUAUACGUCACUGCGUCAGCAGUGUGGUAAGAUCACAUGAGGAUCACCCAUGUAGAAGGUACGAGCUGAU | 0.0086 | 0.0138 | – | – |
| AUCAGCUCGUCAGGAUAUACGUCACUGCGUCAGCGGUGUGGUAAGAUCACAUGAGGAUCACCCAUGUAGAAGGGACGAGCUGAU | 0.0136 | 0.232 | – | – |
| AUCAGCUCGUCAGGAUAUACGUCACUGCGUCAGUAGUGUGGUAAGAUCACAUGAGGAUCACCCAUGUAGAAGGGACGAGCUGAU | 0.0145 | 0.285 | – | – |
| AUCAGCUCGUCAGGAUAUACGUCACUGUGUCAGCAGUGUGGUAAGAUCACAUGAGGAUCACCCAUGUAGAAGGGACGAGCUGAU | 0.0129 | 0.235 | – | – |
| AUCAGCUCGUCAGGAUAUACGUCACUUCGUCAGCAGUGUGGUAAGAUCACAUGAGGAUCACCCAUGUAGAAGGGACGAGCUGAU | 0.0857 | 0.31 | – | – |
| AUCAGCUCGUCAGGAUAUACGUCAUUGCGUCAGCAGUGUGGUAAGAUCACAUGAGGAUCACCCAUGUAGAAGGGACGAGCUGAU | 0.0139 | 0.286 | – | – |
| AUCAGCUCGUCAGGAUAUACGUCGUGGUAAGAUCACAUGAGGAUCACCCAUGUAGAAGGGACGAGCUGAUAAGCACGAAAGUGC | 0.745 | 0.0471 | – | – |
| AUCAGCUCGUCAGGAUAUUCGUCACUGCGUCAGCAGUGUGGUAAGAUCACAUGAGGAUCACCCAUGUAGAAGGGACGAGCUGAU | 0.00823 | 0.0192 | – | – |
| AUCAUCUUAUCAGGAUAUGCGAGUCGACGAAAGUAGACAAUCUUGAUAACAUGAGGAUCACCCAUGUAGAAGGGAUGAGAUGAU | 0.0481 | 0.0517 | – | – |
| AUCAUUCGUGUAGGAUAUGCGUGGCGAAGCUAUGCAGAAGGACAUGAGGAUCACCCAUGUCUUUCUGUCUGUGUACAGACAGGA | 0.0222 | 0.0948 | – | – |
| AUCCCGAUAGUAGGAUAUUUCUGCAGUUGUGGUUAGAUCGCCCUACAUGAGGAUCACCCAUGUAGAGAGAAGGACUGUGGUUAU | 0.0057 | 0.00854 | – | – |
| AUCCUACAUGAGGAUCACCCAUGUGACGCCUCAAUAGGAUAUGCGUGUGCCUUGGCGCAUGCAGAAGGAUUGAAGC | – | – | 0.285 | 0.0481 |
| AUCCUGCGAGGAUAUACAUAGUGACGUCUGUUAGGUCUCAAACAUGAGGAUCACCCAUGUAGAAGGUGCGUCAC | 0.0194 | 0.0182 | – | – |
| AUCCUGCGAGGAUAUACAUAGUUUUGUUUGUUUUGUCUCAAACAUGAGGAUCACCCAUGUAGAAGGUGCGUCAC | 0.155 | 0.13 | – | – |
| AUCGACAGUGUCAGGAUAUCUCACCCGAGUGGGCGAGAGAAGGGACAUGAGGAUCACCCAUGUGCGUUCUCUAA | 0.0275 | 0.174 | – | – |
| AUCGGAUUGUAGAAGGGUGACAUGAGGAUCACCCAUGUUCAAAUGCGUUUUUCGGUAAUUGUUCCACAGGAUAUACUGUCCGAG | – | – | 0.675 | 0.139 |
| AUCGUGUUAGGAUAUGCAUGUCGCUGGGUAGCUAGCGAUAGGCAGAAGGAACAUGAGGAUCACCCAUGUUCGGG | 0.158 | 0.078 | – | – |
| AUGAGGUCAGGAUAUGCAUGGCGGGACUUGCGUCGUGGCGUGCAGAAGGGACAUGAGGAUCACCCAUGUGGAGC | 0.0734 | 0.169 | – | – |
| AUGCAGGGCGAGAAGGAGCGACAUGAGGAUCACCCAUGUAUCUUCAACUCGCUAGGAUAUCGGGUUGUAUUGAAAAUUAUUGAA | 0.00486 | 0.0055 | – | – |
| AUGCCGUGCAGAGCGCGACGGCGUACAUGAGGAUCACCCAUGUAGGAUAUACUACACAAAGUGUAGUAGAAGGACAUGCGACUG | 0.062 | 0.145 | – | – |
| AUGCUAGUGUGAGGAUAUUAUUGACAUGAGGAUCACCCAUGUGUGAGUCCAACAUGAGCUACAGUUAAGAAGGUACAUUAGCAU | 0.0455 | 0.0381 | – | – |
| AUGCUUCACACAGGAUAUACAUGAGGAUCACCCAUGUGUGGGCGGUAGCUCGAAAGAGCUACCGGGUAGAAGGGUGUGAAGCAU | 0.0271 | 0.132 | – | – |
| AUGGUACAUGAGGAUCACCCAUGUCCAGCAAAUCAAGGAUAUGGACGACAAAUUUCUCGGCCAGAAGGUGAAACAA | – | – | 0.0394 | 0.0215 |
| AUGGUGCAGGUACAGGAUAUGUUGCUCGUAACAUGAGGAUCACCCAUGUACCUAUGAGAUUAAAUGCAGAAGGGUGCACACCAAA | – | – | 0.538 | 0.0206 |
